Laboratory results from ChEMBL document CHEMBL1135581, “Novel selective PDE4 inhibitors. 3. In vivo antiinflammatory activity of a new series of N-substituted cis-tetra- and cis-hexahydrophthalazinones” (J Med Chem, 2002).

How the values were obtained:
Mus musculus [1] = assay: Percent inhibition of arachidonic acid (AA) […], induced mouse ear edema after pretreatment at a concentration of 30 umol/kg (po); type: functional
Procedure, shortened: (§1)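 Female NMRI mice, 25–32 g, n = 8 per group. Compound in water (pH 6.5–7) given by gavage at 30 μmol/kg, 1 h before 3 mg arachidonic acid in 10 μL acetone applied to the right ear.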

Phosphodiesterase 4 = Phosphodiesterase 4 (Homo sapiens, UniProt P27815+Q08499+Q07343+Q08493); assay: Inhibitory concentration against phosphodiesterase 4 (PDE4) in cytosol of human neutrophils; type: protein assay
[2] = Inhibition of LPS-stimulated tumor necrosis factor-alpha release by human whole blood; type: functional
Procedure, shortened: (§2)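 Heparinized venous human whole blood (8 U/mL) from healthy volunteers, preincubated 15 min at 37 °C with compound (0.001–10 μM final, 0.1% DMSO). Then stimulated with LPS (1 μg/mL final) for 4 h at 37 °C. Plasma TNFα measured by nonisotopic immunoassay. IC30 from concentration–inhibition curves by nonlinear regression. Means of two independent determinations in triplicate.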

[3] = Inhibition of N-formyl-methionyl-leucyl-phenylalanine (fMLP)-stimulated production of reactive oxygen species (ROS) in human PMNL by 35% of control; type: functional
Procedure, shortened: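 PMNL isolated from citrated human blood (dextran sedimentation, ficoll, hypotonic lysis), 1.25 × 10^7 cells/mL. Buffer: HEPES saline with Mg/Ca, glucose, BSA, 10 μM luminol, 4 μM microperoxidase. […] IC35 by nonlinear regression. Two independent determinations in triplicate.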

[4] = Inhibition of LPS-stimulated Tumor necrosis factor alpha release by human whole blood; type: functional; procedure, shortened: as §2
Mus musculus [5] = assay: Percent inhibition of arachidonic acid induced mouse ear edema after 1 hr pretreatment with 30 uM/kg peroral dose; type: functional; procedure, shortened: as §1

SMILES | inhibition in vivo at 30 µmol/kg (Mus musculus [1]) [%] | Log IC50 (Phosphodiesterase 4) | further results
COc1ccc(C2=NN(Cc3ccncc3)C(=O)C3CCCCC23)cc1OC (centres undefined) | 29 | -7.8 | –
COc1ccc(C2=NN(c3ccccc3)C(=O)C3CCCCC23)cc1OC (centres undefined) | – | -7.6 | –
COc1ccc(C2=NN(Cc3cccnc3)C(=O)C3CCCCC23)cc1OC (centres undefined) | – | -7.6 | –
COc1ccc(C2=NN(C3CCSCC3)C(=O)C3CC=CCC23)cc1OC (centres undefined) | – | -8.9 | –
COc1ccc(C2=NN(Cc3ccc(C(=O)O)cc3)C(=O)C3CCCCC23)cc1OC (centres undefined) | 27 | -7.3 | –
CCN1N=C(c2ccc(OC)c(OC)c2)C2CCCCC2C1=O (centres undefined) | – | -7.4 | –
COc1ccc(C2=NN(C(C)C)C(=O)C3CC=CCC23)cc1OC (centres undefined) | 15 | -8.9 | –
COc1ccc(C2=NN(C3Cc4ccccc4C3)C(=O)C3CC=CCC23)cc1OC (centres undefined) | – | -9.1 | –
COc1ccc(C2=NN(CCCCn3ccnc3)C(=O)C3CCCCC23)cc1OC (centres undefined) | 39 | -8 | –
COc1ccc([C@H](Cc2ccncc2)c2ccccc2)cc1OC1CCCC1 [CDP840] | 48 | – | pIC30 [2]: 4.82; pIC35 [3]: 7.2
COc1ccc(C2=NN(CCN(C)C)C(=O)C3CCCCC23)cc1OC (centres undefined) | – | -6.5 | –
COc1ccc(C2=NN(CCCCCCN(C)C)C(=O)C3CCCCC23)cc1OC (centres undefined) | – | -7 | –
COc1ccc(C2=NN(CCc3ccccc3)C(=O)C3CCCCC23)cc1OC (centres undefined) | – | -7.6 | –
COc1ccc(C2=NN(C3CCCCC3)C(=O)C3CC=CCC23)cc1OC (centres undefined) | 13 | -9.2 | –
COc1ccccc1CN1N=C(c2ccc(OC)c(OC)c2)C2CCCCC2C1=O (centres undefined) | – | -7.7 | –
COc1ccc(C2=NN(CCO)C(=O)C3CCCCC23)cc1OC (centres undefined) | – | -6.8 | –
C#CCN1N=C(c2ccc(OC)c(OC)c2)C2CCCCC2C1=O (centres undefined) | – | -7.4 | –
COc1ccc(C2=NN(C3CCCC3)C(=O)C3CCCCC23)cc1OC (centres undefined) | – | -8.4 | –
COc1ccc(CN2N=C(c3ccc(OC)c(OC)c3)C3CCCCC3C2=O)cc1 (centres undefined) | 13 | -8.2 | –

SMILES | inhibition in vivo at 30 µmol/kg (Mus musculus [1]) [%] | Log IC50 (Phosphodiesterase 4) | further results
COc1ccc(C2=NN(C3CCCCCCC3)C(=O)C3CC=CCC23)cc1OC (centres undefined) | 30 | -9.3 | –
COc1ccc(C2=NN(Cc3ccccc3O)C(=O)C3CCCCC23)cc1OC (centres undefined) | – | -8.1 | –
COC(=O)c1ccc(CN2N=C(c3ccc(OC)c(OC)c3)C3CCCCC3C2=O)cc1 (centres undefined) | – | -7.9 | –
COc1ccc(C2=NN(Cc3ccc(O)cc3)C(=O)C3CCCCC23)cc1OC (centres undefined) | – | -8 | –
C=CCN1N=C(c2ccc(OC)c(OC)c2)C2CCCCC2C1=O (centres undefined) | – | -7.6 | –
COc1ccc(C2=NN(CC(=O)c3ccccc3)C(=O)C3CCCCC23)cc1OC (centres undefined) | – | -8 | –
COc1ccc(C2=NN(CC3CC3)C(=O)C3CC=CCC23)cc1OC (centres undefined) | 15 | -8.1 | –
COc1ccc(C2=NN(Cc3ccccn3)C(=O)C3CCCCC23)cc1OC (centres undefined) | – | -7.6 | –
COc1ccc(C2=NN(C/C=C/c3ccccc3)C(=O)C3CCCCC23)cc1OC (centres undefined) | – | -7.8 | –
COc1ccc(C2=NN(C)C(=O)C3CCCCC23)cc1OC (centres undefined) | – | -6.8 | –
COc1ccc(C2=NN(CCn3ccnc3)C(=O)C3CCCCC23)cc1OC (centres undefined) | – | -6.3 | –
CCCN1N=C(c2ccc(OC)c(OC)c2)C2CCCCC2C1=O (centres undefined) | – | -7.8 | –
COc1ccc(C2=NN(CCCCCC(=O)[O-])C(=O)C3CCCCC23)cc1OC.[Na+] (centres undefined) | 18 | -7.5 | –
COc1ccc(C2=NN(C3CCCCCC3)C(=O)C3CC=CCC23)c2c1OC1(CCCC1)C2 (centres undefined) | 49 | – | –
COc1ccc(C2=NN(CCCCCCN)C(=O)C3CCCCC23)cc1OC (centres undefined) | – | -7.1 | –
COc1ccc(C2=NN(C3CCCCCC3)C(=O)C3CCCCC23)cc1OC (centres undefined) | 18 | -8.6 | pIC30 [4]: 7.3
CCOC(=O)CN1N=C(c2ccc(OC)c(OC)c2)C2CCCCC2C1=O (centres undefined) | – | -7.2 | –
COc1ccc(C2=NN(CC(=O)O)C(=O)C3CCCCC23)cc1OC (centres undefined) | – | -5.7 | –
COc1ccc(C2=NN(C3CCCCCC3)C(=O)C3CC=CCC23)cc1OC (centres undefined) | 59 | – | pIC30 [2]: 7.05; pIC35 [3]: 6.82

SMILES | inhibition in vivo at 30 µmol/kg (Mus musculus [1]) [%] | Log IC50 (Phosphodiesterase 4) | further results
COc1ccc(C2=NN(C3C4CC5CC(C4)CC3C5)C(=O)C3CC=CCC23)cc1OC (centres undefined) | 51 | -9.4 | pIC30 [2]: 7.22; pIC35 [3]: 6.3
COc1ccc(C2=NN(CC#N)C(=O)C3CCCCC23)cc1OC (centres undefined) | – | -7.2 | –
COc1ccc([C@]2(C#N)CC[C@@H](C(=O)O)CC2)cc1OC1CCCC1 [CILOMILAST] | 33 | – | pIC30 [2]: 4.89; pIC35 [3]: 7.04
COc1ccc(C2=NN(C3CCOCC3)C(=O)C3CC=CCC23)cc1OC (centres undefined) | 2 | -8.9 | –
COc1ccc(C2=NN(C3CCCCCC3)C(=O)C3CCCCC23)c2c1OC1(CCCC1)C2 (centres undefined) | 29 | -9.2 | –
COc1ccc(C2=NN(CCCOc3ccccc3)C(=O)C3CCCCC23)cc1OC (centres undefined) | – | -7.9 | –
COc1ccc(C2=NN(CCCCCCCC(=O)O)C(=O)C3CCCCC23)cc1OC (centres undefined) | – | -7.6 | Inhibition (Mus musculus [5]): 13%
COc1ccc(C2=NN(Cc3cccc(C(=O)O)c3)C(=O)C3CCCCC23)cc1OC (centres undefined) | 18 | -7.9 | –
COc1ccc(C2=NN(C(C)(C)C)C(=O)C3CCCCC23)cc1OC (centres undefined) | – | -7.9 | –
COc1ccc([C@@H]2CNC(=O)C2)cc1OC1CCCC1 [(-)-ROLIPRAM] | – | – | Inhibition (Mus musculus [5]): 55%
COc1cc(CN2N=C(c3ccc(OC)c(OC)c3)C3CCCCC3C2=O)cc(OC)c1 (centres undefined) | – | -7.6 | –
COc1cccc(CN2N=C(c3ccc(OC)c(OC)c3)C3CCCCC3C2=O)c1 (centres undefined) | 8 | -8.5 | –
COc1ccc(C2=NN(C3CCCCCC3)C(=O)C3CC=CCC23)c2c1OC(C)(C)C2 (centres undefined) | 54 | – | pIC30 [2]: 7.05
COc1ccc(C2=NN(CCCO)C(=O)C3CCCCC23)cc1OC (centres undefined) | – | -7.5 | –
COc1ccc(C2=NN(C(C)C)C(=O)C3CCCCC23)cc1OC (centres undefined) | 14 | -8.6 | –
COc1ccc(C2=NN(CCCCN(C)C)C(=O)C3CCCCC23)cc1OC (centres undefined) | – | -7 | –
COc1ccc(C2=NN(C3CCCC3)C(=O)C3CC=CCC23)cc1OC (centres undefined) | 19 | -9.3 | –
COc1ccc(C2=NN(Cc3cccc(O)c3)C(=O)C3CCCCC23)cc1OC (centres undefined) | – | -8 | –
